The values below come from ChEMBL document CHEMBL4014308, “Amphiphilic Tobramycin-Lysine Conjugates Sensitize Multidrug Resistant Gram-Negative Bacteria to Rifampicin and Minocycline” (J Med Chem, 2017).

The structures appear in SMILES notation. Calls of active or inactive are those of the source. No cut-off for these calls is given here.

One may read the MIC as the lowest concentration that inhibits growth of the organism.

Assay [1] deals with Pseudomonas aeruginosa. The assay is described as follows: Antibacterial activity against gentamicin-resistant Pseudomonas aeruginosa isolate CAN-ICU 62308 after 18 hrs by microtiter dilution assay. Type of assay: functional. The following applies: isolate CAN-ICU 62308, 18 h. The method, boiled down:
(§1)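 Broth microdilution following CLSI guidelines. An overnight culture was adjusted to 0.5 McFarland in saline, then diluted 1:50 in Mueller-Hinton broth. This inoculum was added in equal volume to 2-fold serial dilutions of agent in MHB and incubated 18 h at 37 °C. MIC was the lowest concentration with no visible growth.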

The test system of assay [2] is Stenotrophomonas maltophilia. The assay is described as follows: Antibacterial activity against Stenotrophomonas maltophilia isolate CAN-ICU 62584 after 18 hrs by microtiter dilution assay. Type of assay: functional. The note with it: isolate CAN-ICU 62584, 18 h. Put shortly:
(§2)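 Broth microdilution per CLSI. Overnight culture adjusted to 0.5 McFarland in saline, diluted 1:50 in Mueller-Hinton broth, and added to an equal volume of 2-fold serial compound dilutions in MHB. Incubated 18 h at 37 °C. MIC taken as the lowest concentration with no visible growth.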

Another assay has as its system Klebsiella pneumoniae. The experiment in a line: Antibacterial activity against Klebsiella pneumoniae ATCC 13883 after 18 hrs by microtiter dilution assay. Type of assay: functional. The following applies: ATCC 13883, 18 h. Put shortly: as §2
The subject of assay [3] is Pseudomonas aeruginosa. The assay is described as follows: Antibacterial activity against multidrug/extremely drug-resistant/colistin-resistant Pseudomonas aeruginosa isolate 101243 after 18 hrs by microtiter dilution assay. Type of assay: functional. The following applies: isolate 101243, 18 h. Put shortly:
as §1

Assay [4] concerns Pseudomonas aeruginosa. The assay is described as follows: Synergistic antibacterial activity against Pseudomonas aeruginosa PAO1 after 18 hrs in presence of moxifloxacin by checkerboard assay. The assay is classed as functional. The following applies: PAO1, 18 h. The method, boiled down:
(§3)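 Checkerboard in MHB: antibiotic diluted along one axis and adjuvant along the other (10 × 7 matrix). Inoculum was a 1:50 dilution in MHB of a 0.5 McFarland saline suspension; incubated 18 h at 37 °C. Each FIC = concentration in the no-growth well divided by the MIC alone; FIC index = sum of both FICs. ≤0.5 synergy, 0.5–4 no interaction, ≥4 antagonism.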

The test system of assay [5] is Pseudomonas aeruginosa. The assay is described as follows: Synergistic antibacterial activity against Pseudomonas aeruginosa PAO1 after 18 hrs in presence of chloramphen by checkerboard assay. Type of assay: functional. The note with it: PAO1, 18 h. The method, boiled down:
as §3

In assay [6] the test system is Pseudomonas aeruginosa. The assay is described as follows: Synergistic antibacterial activity against Pseudomonas aeruginosa PAO1 after 18 hrs in presence of kanamycin A by checkerboard assay. Type of assay: functional. The note with it: PAO1, 18 h. Put shortly: as §3
Assay [7] relates to Pseudomonas aeruginosa. The experiment in a line: Synergistic antibacterial activity against Pseudomonas aeruginosa PAO1 after 18 hrs in presence of amikacin by checkerboard assay. Type of assay: functional. The following applies: PAO1, 18 h. Put shortly:
as §3

Assay [8] concerns Pseudomonas aeruginosa. The experiment in a line: Potentiation of meropenem-induced antibacterial activity against Pseudomonas aeruginosa PAO1 at 4 ug/ml after 18 hrs by checkerboard assay. Type of assay: functional. Put shortly:
(§4)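 Checkerboard in Mueller-Hinton broth: antibiotic serially diluted along one axis and adjuvant along the other (10 × 7 matrix). Inoculum from a 0.5 McFarland saline suspension diluted 1:50 in MHB; 18 h at 37 °C, then plate read. MIC is the lowest concentration with no growth. FIC of each agent is its concentration in a no-growth well divided by its MIC alone; FIC index is the sum of both. FIC index ≤0.5 counts as synergy.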

Assay [9] concerns Pseudomonas aeruginosa. The experiment in a line: Potentiation of rifampicin-induced antibacterial activity against Pseudomonas aeruginosa PAO1 at 4 ug/ml after 18 hrs by checkerboard assay. Type of assay: functional. Put shortly: (§5)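 Checkerboard in MHB with a 10 × 7 matrix: antibiotic serially diluted along one axis, adjuvant along the other. Inoculum was a 1:50 dilution of a 0.5 McFarland suspension, incubated 18 h at 37 °C and read on a plate reader. Each FIC is the concentration in a no-growth well divided by the MIC alone; FIC index is their sum, with ≤0.5 taken as synergy.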

Assay [10] deals with Pseudomonas aeruginosa. The experiment in a line: Potentiation of colistin-induced antibacterial activity against Pseudomonas aeruginosa PAO1 at 4 ug/ml after 18 hrs by checkerboard assay. Type of assay: functional. The method, boiled down: as §4
For assay [11], the system named is Pseudomonas aeruginosa. The assay is described as follows: Potentiation of rifampicin-induced antibacterial activity against multidrug/extremely drug-resistant/colistin-susceptible Pseudomonas aeruginosa isolate 100036 assessed as fold reduction in rifampicin MIC at 4 ug/ml after 18 hrs by checkerboard assay relative to control. Type of assay: functional. The method, boiled down:
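Checkerboard in Mueller-Hinton broth, 10 × 7 matrix, with the adjuvant held at 4 µg/mL. Inoculum from a 0.5 McFarland suspension diluted 1:50; 18 h at 37 °C. Antibiotic MIC (lowest concentration with no growth) with adjuvant is compared with the antibiotic MIC alone, giving a fold reduction.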

The subject of assay [12] is Pseudomonas aeruginosa. The assay is described as follows: Potentiation of rifampicin-induced antibacterial activity against multidrug/extremely drug-resistant/colistin-susceptible Pseudomonas aeruginosa isolate 100036 at 4 ug/ml after 18 hrs by checkerboard assay. Type of assay: functional. The method, boiled down: as §4
The subject of assay [13] is Pseudomonas aeruginosa. The assay is described as follows: Potentiation of minocycline-induced antibacterial activity against multidrug/extremely drug-resistant/colistin-susceptible Pseudomonas aeruginosa isolate P264-104354 at 4 ug/ml after 18 hrs by checkerboard assay. The assay is classed as functional. Put shortly: as §4
Assay [14] relates to Pseudomonas aeruginosa. The experiment in a line: Potentiation of rifampicin-induced antibacterial activity against multidrug/extremely drug-resistant/colistin-resistant Pseudomonas aeruginosa isolate 91433 at 4 ug/ml after 18 hrs by checkerboard assay. Type of assay: functional. Put shortly: as §4
The subject of assay [15] is Pseudomonas aeruginosa. The assay is described as follows: Potentiation of rifampicin-induced antibacterial activity against multidrug/extremely drug-resistant/colistin-resistant Pseudomonas aeruginosa isolate 101243 at 4 ug/ml after 18 hrs by checkerboard assay. Type of assay: functional. Put shortly:
as §4

In assay [16] the test system is Pseudomonas aeruginosa. The assay is described as follows: Potentiation of minocycline-induced antibacterial activity against Pseudomonas aeruginosa PAO750 harboring RND efflux pump/OpmH deletion mutant after 18 hrs by checkerboard assay. Type of assay: functional. The method, boiled down: as §5
For assay [17], the system named is Acinetobacter baumannii. The assay is described as follows: Antibacterial activity against multidrug-resistant Acinetobacter baumannii AB027 after 18 hrs by microtiter dilution assay. The assay is classed as functional. The note with it: AB027, 18 h. Put shortly:
as §1

Assay [18] relates to Acinetobacter baumannii. The experiment in a line: Antibacterial activity against multidrug-resistant Acinetobacter baumannii 110193 after 18 hrs by microtiter dilution assay. Type of assay: functional. The note with it: Acinetobacter baumannii, 110193, 18 h. Put shortly:
as §1

Assay [19] deals with Acinetobacter baumannii. The experiment in a line: Synergistic antibacterial activity against multidrug-resistant Acinetobacter baumannii 110193 after 18 hrs in presence of rifampicin by checkerboard assay. Type of assay: functional. The following applies: Acinetobacter baumannii, 110193, 18 h. The method, boiled down:
as §5

Assay [20] relates to Pseudomonas aeruginosa. The assay is described as follows: Bactericidal activity against Pseudomonas aeruginosa PAO1 at 2 times antibacterial MIC after 30 mins. The assay is classed as functional. Put shortly: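 Time-kill with P. aeruginosa PAO1. A 0.5 McFarland suspension was diluted 1:50 in LB broth and exposed to agent in PBS (pH 7.2) at 1/2×, 1×, 2× or 4× MIC at 37 °C for 6 h. Samples at 0, 10, 30, 60, 90, 120, 240 and 360 min were serially diluted in PBS, plated on LB agar, and colonies counted after 20 h at 37 °C.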

Assay [21] concerns Pseudomonas aeruginosa. The experiment in a line: Potentiation of minocycline-induced antibacterial activity against multidrug/extremely drug-resistant/colistin-susceptible Pseudomonas aeruginosa isolate P262-101856 infected in Galleria mellonella assessed as host survival at 75 mg/kg after 24 hrs relative to control. The note with it: isolate P262-101856, 24 h. The assay is classed as functional. Put shortly: (§6)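 Galleria mellonella larvae (about 250 mg, used within 7 days; 15 per group) were injected with 10 µL of XDR P. aeruginosa P262 at 1.0×10^3 CFU/mL. At 2 h they received a single 10 µL injection: monotherapy at 75 mg/kg, or combinations at 12.5+12.5 to 75+75 mg/kg. PBS vehicle served as control. Survival was scored over 24 h at 37 °C.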

Assay [22] concerns Pseudomonas aeruginosa. The assay is described as follows: Potentiation of rifampicin-induced antibacterial activity against multidrug/extremely drug-resistant/colistin-susceptible Pseudomonas aeruginosa isolate P262-101856 infected in Galleria mellonella assessed as host survival at 75 mg/kg after 24 hrs relative to control. The note with it: isolate P262-101856, 24 h. The assay is classed as functional. Put shortly:
as §6

Assay [23] can be described thus: Ratio of cytotoxic concentration against human DU145 cells to synergistic concentration for Pseudomonas aeruginosa PAO1 in presence of rifampicin.

Take `Cl.Cl.Cl.Cl.Cl.Cl.Cl.NCCCC[C@H](N)C(=O)N(CCCCCCCCCCCCO[C@@H]1[C@@H](O[C@H]2O[C@H](CO)[C@@H](O)[C@H](N)[C@H]2O)[C@H](N)C[C@H](N)[C@H]1O[C@H]1O[C@H](CN)[C@@H](O)C[C@H]1N)Cc1c2ccccc2c(Cl)c2ccccc12`: the MIC against Pseudomonas aeruginosa [1] is 16 µg/mL; in assay [2] it was more than 128 µg/mL; in the assay on Klebsiella pneumoniae it was 128 µg/mL; against Pseudomonas aeruginosa [3] it was 16 µg/mL; in the assay with Pseudomonas aeruginosa [4] it was 2 µg/mL; in the assay on Pseudomonas aeruginosa [5], 4 µg/mL. In addition, the MIC worked out at 0.5 µg/mL in the assay with Pseudomonas aeruginosa [6]; 2 µg/mL with Pseudomonas aeruginosa [7]; 128 µg/mL against Acinetobacter baumannii [17]; 16 µg/mL against Acinetobacter baumannii [18]; 1 µg/mL in the assay with Acinetobacter baumannii [19]. Also, the “fractional inhibitory concentration index (FICI)” value in the assay with Pseudomonas aeruginosa [8] is listed as 2.031; in the assay with Pseudomonas aeruginosa [9] it was 0.094; in the assay on Pseudomonas aeruginosa [10] it was 1.031; in the assay on Pseudomonas aeruginosa [12], 0.079; with Pseudomonas aeruginosa [13], 0.079; in the assay on Pseudomonas aeruginosa [14], 0.5. Further, the “fractional inhibitory concentration index (FICI)” value in the assay with Pseudomonas aeruginosa [15] is recorded as 0.188; in the assay with Pseudomonas aeruginosa [16], 0.75. Besides, the “fold change (FC)” value with Pseudomonas aeruginosa [11] came out at 128. Besides, the result with Pseudomonas aeruginosa [20] was Active. Also, the survival at 75 mg/kg in the assay with Pseudomonas aeruginosa [21] and with Pseudomonas aeruginosa [22] was 77% each time. In addition, the Ratio in assay [23] turned out to be 6.
